Measurements from ChEMBL document CHEMBL1811833, “Phenylimino-10H-anthracen-9-ones as novel antimicrotubule agents-synthesis, antiproliferative activity and inhibition of tubulin polymerization” (Bioorg Med Chem, 2011).
The source made the active and inactive calls. The calls are words filed in the database; no cut-off is given here.

Key:
K562 = test: Antiproliferative activity against human K562 cells after 48 hrs by hemocytometer; assay type: functional, cell-based; settings: K562, 48 h
Procedure, shortened: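 K562 human erythroid leukemia cells were treated with drug for 48 h, and the cells were then counted directly with a hemocytometer. IC50 is the concentration giving 50% inhibition of cell growth. Values are means of at least three independent determinations.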

Tubulin [1] = target: T1, Tubulin (Sus scrofa, UniProt P02554+P02550); test: Inhibition of pig brain tubulin polymerization after 30 mins by turbidimetry analysis
[2] = Antiproliferative activity against rat LT12 cells after 48 hrs by XTT assay; assay type: functional, cell-based; settings: LT12, 48 h
L1210 [3] = test: Antiproliferative activity against mouse VCR-resistant L1210 cells after 48 hrs by XTT assay; assay type: functional, cell-based; settings: L1210, 48 h
Procedure, shortened: (§1)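 Cells were exposed to test compound for 48 h and growth was read by XTT proliferation assay. Experiments were run in at least two replicates (n = 2). IC50 was calculated from dose–response curves by nonlinear regression.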

[4] = Antiproliferative activity against rat multiple drug-resistant LT12 cells after 48 hrs by XTT assay; assay type: functional, cell-based; settings: LT12, 48 h; procedure, shortened: as §1
Tubulin (Sus scrofa) = Tubulin (Sus scrofa) (UniProt P02554+P02550); test: Displacement of [3H]paclitaxel from biotinylated pig brain tubulin after 2 hrs by competitive scintillation proximity assay
P388 [5] = test: Antiproliferative activity against ADR-resistant mouse P388 cells after 48 hrs by XTT assay; assay type: functional, cell-based; settings: P388, 48 h; procedure, shortened: as §1
[6] = Cytotoxicity against ponasterone A-induced human RKOp27 cells with ectopic inducible expression of CDK inhibitor-kip1 after 48 hrs by XTT assay; assay type: functional, cell-based; settings: RKOp27, 48 h; procedure, shortened: as §1
SK-OV-3 = test: Cytotoxicity against human SKOV3 cells after 48 hrs by XTT assay; assay type: functional, cell-based; settings: SK-OV-3, 48 h; procedure, shortened: as §1
P388 [7] = test: Antiproliferative activity against mouse P388 cells after 48 hrs by XTT proliferation assay; assay type: functional, cell-based; settings: P388, 48 h; procedure, shortened: as §1
NCI-H460 = test: Cytotoxicity against human NCI-H460 cells after 48 hrs by XTT assay; assay type: functional, cell-based; settings: NCI-H460, 48 h; procedure, shortened: as §1
L1210 [8] = test: Antiproliferative activity against mouse L1210 cells after 48 hrs by XTT assay; assay type: functional, cell-based; settings: L1210, 48 h; procedure, shortened: as §1
Tubulin [9] = target: T1, Tubulin; test: Displacement of [3H]colchicine from biotinylated pig brain tubulin after 2 hrs by competitive scintillation proximity assay
[10] = Cytotoxicity against non induced human RKOp27 cells after 48 hrs by XTT assay; assay type: functional, cell-based; settings: RKOp27, 48 h; procedure, shortened: as §1
SF-268 = test: Cytotoxicity against human SF268 cells after 48 hrs by XTT assay; assay type: functional, cell-based; settings: SF-268, 48 h; procedure, shortened: as §1
[11] = Cell cycle arrest in human KB/HeLa cells assessed as accumulation of cells at G2/M phase after 24 hrs by flow cytometry; assay type: functional, cell-based
Procedure, shortened: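 Sub-confluent KB/HeLa cells were exposed to a range of compound concentrations for 24 h. The cells were then permeabilized and stained with propidium iodide, and DNA content was measured by flow cytometry. The percentage of cells in G2/M was plotted against concentration, and EC50 is the concentration giving 50% of cells arrested in G2/M. At least two replicates were run, with nonlinear regression fitting.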

[12] = Cytotoxicity against human KB/HeLa cells after 48 hrs by XTT assay; assay type: functional, cell-based; procedure, shortened: as §1

For `COc1cccc(NN=C2c3ccccc3C(=O)c3ccccc32)c1`, the IC50 (K562) was 9000 nM and the IC50 (Tubulin [1]) was > 10000 nM.
With `COc1ccc(N=C2c3cccc(Cl)c3C(=O)c3c(Cl)cccc32)cc1` the IC50 (K562) was 520 nM.
`COc1ccc(N=C2c3ccccc3C(=O)c3ccccc32)c(OC)c1` showed an IC50 (K562) of 3400 nM and an IC50 (Tubulin [1]) of 1600 nM.
With `CC[C@]1(O)C[C@@H]2CN(CCc3c([nH]c4ccccc34)[C@@](C(=O)OC)(c3cc4c(cc3OC)N(C)[C@H]3[C@@](O)(C(N)=O)[C@H](O)[C@]5(CC)C=CCN6CC[C@]43[C@@H]65)C2)C1` [VINDESINE] the IC50 [2] was 1 nM, the IC50 (L1210 [3]) was > 5000 nM and the IC50 [4] was 260 nM.
Work on `O=C1c2ccccc2C(=Nc2ccccc2)c2ccccc21` yielded an IC50 (K562) of 6800 nM and an IC50 (Tubulin [1]) of 1450 nM.
With `COc1ccc(N=C2c3cccc(Cl)c3C(=O)c3c(Cl)cccc32)cc1O` the IC50 [2] was 310 nM, the Activity (Tubulin (Sus scrofa)) was “inactive” and the IC50 (P388 [5]) was 300 nM. The IC50 (K562) was 110 nM, the IC50 [6] was > 9000 nM and the IC50 (L1210 [3]) was 190 nM. For the same compound, the IC50 (SK-OV-3) was 100 nM, the IC50 (P388 [7]) was 230 nM and the IC50 (NCI-H460) was 180 nM. For the same compound, the IC50 (L1210 [8]) was 190 nM, the IC50 (Tubulin [9]) was 2600 nM and the IC50 (Tubulin [1]) was 1110 nM. It also gave an IC50 [10] of 160 nM, an IC50 (SF-268) of 150 nM and an EC50 [11] of 121 nM. The IC50 [4] was 160 nM and the IC50 [12] was 150 nM.
`COc1ccc(N=C2c3ccccc3C(=O)c3ccccc32)cc1` showed an IC50 (K562) of 680 nM and an IC50 (Tubulin [1]) of 1900 nM.
Compound `CC[C@]1(O)C[C@H]2CN(CCc3c([nH]c4ccccc34)[C@@](C(=O)OC)(c3cc4c(cc3OC)N(C=O)[C@H]3[C@@](O)(C(=O)OC)[C@H](OC(C)=O)[C@]5(CC)C=CCN6CC[C@]43[C@@H]65)C2)C1` [VINCRISTINE] has an EC50 [11] of 2.4 nM.
For `COc1cc2c(c(OC)c1OC)-c1ccc(OC)c(=O)cc1[C@@H](NC(C)=O)CC2` [COLCHICINE], the IC50 [6] was > 10000 nM, the IC50 [10] was 20 nM and the EC50 [11] was 14 nM. It also gave an IC50 [12] of 30 nM.
`COc1ccc(OC)c(N=C2c3ccccc3C(=O)c3ccccc32)c1` gave an IC50 (K562) of 870 nM.
For `COc1ccc(OC)c(NN=C2c3ccccc3C(=O)c3ccccc32)c1`, the IC50 (K562) was > 80000 nM and the IC50 (Tubulin [1]) was > 10000 nM.
With `COc1cc(NN=C2c3ccccc3C(=O)c3ccccc32)cc(OC)c1OC` the IC50 (K562) was 2740 nM and the IC50 (Tubulin [1]) was > 10000 nM.
For `CC(=O)O[C@H]1C(=O)[C@@]2(C)[C@H]([C@H](OC(=O)c3ccccc3)[C@]3(O)C[C@H](OC(=O)[C@H](O)[C@@H](NC(=O)c4ccccc4)c4ccccc4)C(C)=C1C3(C)C)[C@]1(OC(C)=O)CO[C@@H]1C[C@@H]2O` [PACLITAXEL], the IC50 (P388 [5]) was > 5000 nM, the IC50 [6] was > 3000 nM and the IC50 (L1210 [3]) was > 5000 nM. For the same compound, the IC50 [10] was 10 nM, the EC50 [11] was 49 nM and the IC50 [4] was 400 nM. The IC50 [12] was 10 nM.
For `COc1ccc(N=C2c3ccccc3C(=O)c3ccccc32)cc1OC`, the IC50 (K562) was 9300 nM and the IC50 (Tubulin [1]) was 3600 nM.
For `COc1ccc(NN=C2c3ccccc3C(=O)c3ccccc32)cc1`, the IC50 (K562) was 8410 nM and the IC50 (Tubulin [1]) was > 10000 nM.
For `COC(=O)Nc1nc2cc(C(=O)c3cccs3)ccc2[nH]1` [NOCODAZOLE], the IC50 [2] was 40 nM, the IC50 [6] was > 10000 nM and the IC50 [10] was 110 nM. For the same compound, the EC50 [11] was 91 nM, the IC50 [4] was 70 nM and the IC50 [12] was 140 nM.
In the case of `COc1cc(N=C2c3ccccc3C(=O)c3ccccc32)cc(OC)c1`, the IC50 (K562) is reported as 730 nM and the IC50 (Tubulin [1]) is reported as 1600 nM.
In the case of `O=C1c2ccccc2C(=NNc2ccccc2)c2ccccc21`, the IC50 (Tubulin [1]) is reported as > 10000 nM.
For `COc1cc(N=C2c3ccccc3C(=O)c3ccccc32)cc(OC)c1OC`, the IC50 (K562) was > 30000 nM and the IC50 (Tubulin [1]) was > 10000 nM.
With `COc1ccc(N=C2c3ccccc3C(=O)c3ccccc32)cc1O` the IC50 [2] was 180 nM, the Activity (Tubulin (Sus scrofa)) was “inactive” and the IC50 (P388 [5]) was 230 nM. The IC50 (K562) was 130 nM, the IC50 [6] was > 9000 nM and the IC50 (L1210 [3]) was 220 nM. It also gave an IC50 (SK-OV-3) of 160 nM, an IC50 (P388 [7]) of 230 nM and an IC50 (NCI-H460) of 210 nM. For the same compound, the IC50 (L1210 [8]) was 290 nM, the IC50 (Tubulin [9]) was 1100 nM and the IC50 (Tubulin [1]) was 440 nM. For the same compound, the IC50 [10] was 170 nM, the IC50 (SF-268) was 340 nM and the EC50 [11] was 359 nM. The IC50 [4] was 140 nM and the IC50 [12] was 220 nM.
With `O=C1c2ccccc2C(=Nc2ccc3c(c2)OCO3)c2ccccc21` the IC50 (K562) was 2670 nM.
